Screening data as filed in PubChem BioAssay.
Rows were chosen to be rich in hits. Some 4.6% of all compounds tested hit in one or more screens of this group.
NF-kB expr up – NF-kB expression increase, human neuronal cells | fold change at 12.5 µM | NF-kB reporter expression; stronger effect = higher value | hit rate 1.6% among 190,000 | AID 1239; in the data active = fold change above about 3.3
Wee1 stabilizer – human Wee1 degradation inhibition, primary screen; P30291; HeLa Luc-Wee1K328M stability, luciferase luminescence; 100% = proteasome inhibitor MG132 effect; reporter increase, % at 5 µM; hit rate 1.2% among 220,000;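 active = activation above the mean of all tested compounds plus 3 SD, set per screening run, cut at about 8.8% in these data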;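 also: cells exposed to compound for 20 h before luminescence read; 0% = DMSO alone and 100% = MG132 at 30 µM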
STAT1 act – STAT1 signaling activation; NIH 3T3 STAT1-luciferase reporter, IFN-gamma, luminescence; 100% = IFN-gamma alone, no compound; activation (% of control), % at 5.5 µM; hit rate 2.6% among 200,000; AID 932;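 active = activation above the screen-wide mean activation plus 3 SD, cut at about 130% in these data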;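 also: raw ratio to IFN-gamma control signal so 100% means no change and 0% no light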
APP 5'UTR act – activates APP 5'UTR luciferase reporter | activation, % at 2 µM | AID 1276 | hit rate 1% among 190,000 | SH-SY5Y APP 5'UTR luciferase reporter, luminescence; zero percent = DMSO vehicle wells;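 active = activation above a set limit, based on mean plus 3 SD of controls, cut at about 140% in these data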
Mdm2 ligase inh – inhibitors of human Mdm2 E3 ubiquitin ligase. signal enhancement, % at 5 µM. hit rate 0.11% among 210,000. cell-based MDM2 ubiquitination luciferase reporter, 2 h; 0 = plate control, 100 = twice control, blank-subtracted;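 active = signal enhancement of 30% or more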;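 also: luminescence tracks abundance of the self-degrading MDM2-luciferase fusion protein; higher signal means inhibition of MDM2 E3 ligase activity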
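test system = mammalian cells stably expressing self-ubiquitinating, self-degrading MDM2 E3–luciferase fusion | quantity = 2000 cells/well | incubation = cell settling 4 h, compound treatment 2 h, both 37 °C | signal = luminescence with SteadyLite reagent, 15 min at room temperature | evaluation = % enhancement relative to plate controls after blank subtraction | benchmarks = plate controls and plate blanks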
p97 inhibitor – human p97 ATPase inhibition | P55072 | recombinant p97 ATPase, Kinase-Glo ATP luminescence, 3 h | inhibition, % at 8 µM | hit rate 0.42% among 220,000 | AID 1481; in the data active = inhibition above about 15%;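 also: 0% = DMSO vehicle and 100% = wells lacking enzyme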
Target sequence (P55072 whole entry, looked up): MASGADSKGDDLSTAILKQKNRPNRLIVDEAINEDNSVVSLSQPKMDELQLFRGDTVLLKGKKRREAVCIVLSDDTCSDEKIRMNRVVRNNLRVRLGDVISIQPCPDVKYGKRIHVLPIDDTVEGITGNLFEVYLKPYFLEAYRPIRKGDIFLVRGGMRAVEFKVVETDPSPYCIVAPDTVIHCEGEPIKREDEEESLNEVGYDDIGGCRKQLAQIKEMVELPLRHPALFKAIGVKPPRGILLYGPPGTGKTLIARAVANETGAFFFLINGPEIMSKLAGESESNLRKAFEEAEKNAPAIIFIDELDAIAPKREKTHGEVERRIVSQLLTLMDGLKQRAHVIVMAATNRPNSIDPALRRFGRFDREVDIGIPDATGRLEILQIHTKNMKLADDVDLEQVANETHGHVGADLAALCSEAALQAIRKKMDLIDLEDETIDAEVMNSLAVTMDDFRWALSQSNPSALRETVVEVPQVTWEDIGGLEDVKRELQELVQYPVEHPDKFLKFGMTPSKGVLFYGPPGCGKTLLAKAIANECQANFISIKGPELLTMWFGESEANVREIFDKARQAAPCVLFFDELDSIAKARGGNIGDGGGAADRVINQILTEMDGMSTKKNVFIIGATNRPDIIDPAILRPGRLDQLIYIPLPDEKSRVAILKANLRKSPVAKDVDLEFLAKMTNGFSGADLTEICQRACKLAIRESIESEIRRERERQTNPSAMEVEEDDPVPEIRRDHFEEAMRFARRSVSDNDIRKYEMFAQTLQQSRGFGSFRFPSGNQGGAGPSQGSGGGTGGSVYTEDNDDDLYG
* marks the source's active call; other numbers are inactive results.

Screening Cc1ccc(S(=O)(=O)N2CCCCC2)cc1NC(=O)COc1ccccc1F returned NF-kB expr up 1.04, Wee1 stabilizer -4.2, STAT1 act 100.4, APP 5'UTR act 7.8, Mdm2 ligase inh 2.1 and p97 inhibitor -0.5.
Screening O=C(N/N=C1\CCc2ccccc21)c1ccccc1O returned NF-kB expr up 3.84*, Wee1 stabilizer -2.2, STAT1 act 103.9, APP 5'UTR act 127.8, Mdm2 ligase inh -42.2 and p97 inhibitor -3.9.
Cc1cc(C(=O)CSc2ccc(F)cc2)cc(C)c1OC(=S)N(C)C was read as NF-kB expr up 0.4, Wee1 stabilizer -0.3, STAT1 act 119.5, APP 5'UTR act 160.0*, Mdm2 ligase inh -11.0 and p97 inhibitor -3.3.
Screening COc1cccc2cc(C(C)OC(=O)Nc3ccc(C)cc3)oc12 (centres undefined) returned NF-kB expr up 0.93, Wee1 stabilizer 9.1*, STAT1 act 101.0, APP 5'UTR act 4.7, Mdm2 ligase inh -10.4 and p97 inhibitor 0.5.
`COc1ccc2nc(NC(=O)c3cccs3)sc2c1` gave Wee1 stabilizer 9.5*, Mdm2 ligase inh -47.3 and p97 inhibitor -3.3.
Screening CCOC(=O)C1CCN(CC(=O)c2c(C)[nH]c3cc(C)ccc23)CC1 returned NF-kB expr up 1.03, Wee1 stabilizer 10.2*, STAT1 act 95.5, APP 5'UTR act 5.3, Mdm2 ligase inh 4.4 and p97 inhibitor 4.7.
Screening Cc1ccc(/C=N/Nc2ccc3ccccc3n2)o1 returned NF-kB expr up 3.17, Wee1 stabilizer -1.7, STAT1 act 31.9, APP 5'UTR act 182.9*, Mdm2 ligase inh -79.0 and p97 inhibitor -5.9.
`Cc1ccccc1OCC(=O)Nc1cccc(C(=O)O)c1` gave NF-kB expr up 8.97*, Wee1 stabilizer -5.9, STAT1 act 11.7, APP 5'UTR act -68.3, Mdm2 ligase inh -92.6 and p97 inhibitor 5.3.
`COC(CNC(=O)c1cccnc1)OC` gave NF-kB expr up 0.93, Wee1 stabilizer -0.1, STAT1 act 89.2, APP 5'UTR act 9.2, Mdm2 ligase inh 0.6 and p97 inhibitor 4.7.
For COc1ccc(C(=O)CSc2nc3ncccc3[nH]2)cc1OC the results were Wee1 stabilizer -0.4, Mdm2 ligase inh -8.8 and p97 inhibitor -3.5.
`CC(=O)c1c(C)[nH]c(C(=O)OCC(=O)N2CCc3ccccc32)c1C` gave NF-kB expr up 1.27, Wee1 stabilizer 1.1, STAT1 act 113.5, APP 5'UTR act 15.5, Mdm2 ligase inh -26.4 and p97 inhibitor -8.1.
C=CCNC(=O)c1c(Br)cnn1-c1ccc(C)cc1 was read as NF-kB expr up 2.95, Wee1 stabilizer 4.1, STAT1 act 147.4*, APP 5'UTR act 75.7, Mdm2 ligase inh -16.0 and p97 inhibitor 1.5.
For Cc1ccc(/C=N/NC(=O)c2ccncc2)s1 the results were Wee1 stabilizer -2.2, Mdm2 ligase inh 2.5 and p97 inhibitor 4.0.
Screening COc1cccc(C(C)N(C)Cc2nc(-c3ccoc3)oc2C)c1 (centres undefined) returned NF-kB expr up 0.96, Wee1 stabilizer -2.4, STAT1 act 82.6, APP 5'UTR act -14.4, Mdm2 ligase inh -27.6 and p97 inhibitor -2.0.
COc1ccc(C2=NN(CCC(=O)NCc3cccs3)C(=O)CC2)cc1 was read as NF-kB expr up 1.22, Wee1 stabilizer -1.6, STAT1 act 91.1, APP 5'UTR act -6.9, Mdm2 ligase inh 19.6 and p97 inhibitor -4.9.
O=C1CC(C(=O)Nc2ccccc2)S/C(=N\N=C\c2ccco2)N1 (centres undefined) was read as NF-kB expr up 0.94, Wee1 stabilizer -1.3, STAT1 act 93.7, APP 5'UTR act -7.4, Mdm2 ligase inh -8.1 and p97 inhibitor -2.1.
COc1ccc(-c2cc(-c3ccc(C)cc3)nc(SCc3nnc(-c4ccccc4)o3)c2C#N)cc1OC was read as NF-kB expr up 1.03, Wee1 stabilizer -3.4, STAT1 act 98.5, APP 5'UTR act 8.4, Mdm2 ligase inh -2.5 and p97 inhibitor 5.8.
`O=[N+]([O-])c1cccnc1N1CCCCC1` gave NF-kB expr up 1.1, Wee1 stabilizer 0.6, STAT1 act 95.7, APP 5'UTR act 2.2, Mdm2 ligase inh -17.4 and p97 inhibitor 2.4.
Screening COc1cccc(C(=O)Nc2ccccc2)c1 returned NF-kB expr up 1.97, Wee1 stabilizer 6.3, STAT1 act 116.7, APP 5'UTR act 45.1, Mdm2 ligase inh -20.7 and p97 inhibitor -6.5.
